Published values gathered from unrelated publications.
Protocols differ between the studies behind these lines.
Target: Casein kinase I isoform delta (CSNK1D, Homo sapiens, UniProt P48730)

Structure (SMILES) | read-out | action | method | tested at | endpoint | result
Cn1cncc1[C@@](O)(COc1ccc(C#N)cc1-c1ccc(OC(F)(F)F)cc1)c1ccc(C#N)cc1 | cell-free assay |  | competition with immobilised ligand | 1 µM | remaining binding | 94%
CC(C)(C)c1cc(C=C(C#N)C#N)cc(Br)c1O | enzyme activity | inhibitor |  | 0.5 µM | remaining activity | 85.5%
Cn1cc(-c2cc(F)cc(N3CCn4c(cc5c4CCCC5)C3=O)c2CO)cc(Nc2ccc(N3CCN(C4COC4)CC3)cn2)c1=O | enzyme activity | inhibitor |  | 0.1 µM | inhibition | 6%
Cc1nn(C)cc1-c1nc2c(N3CCN(Cc4ccc(Cl)cc4)CC3)c(Cl)cnc2[nH]1 | binding |  | competition with immobilised ligand | 1 µM | remaining binding | 100%
Cn1cc(-c2cccc(N3CCc4c(sc5c4CC(C)(C)C5)C3=O)c2CO)cc(Nc2ccncn2)c1=O | enzyme activity | inhibitor |  | 1 µM | inhibition | 0%
O=c1[nH]c2ccccc2n1C1CCN(Cc2ccc(-c3[nH]c4cc5ncnc5cc4nc3-c3ccccc3)cc2)CC1 | cell-free assay |  |  | 0.5 µM | remaining signal | 100%
Nc1ncc(-c2nc(N3CCOCC3)nc(N3CCOCC3)n2)c(C(F)F)n1 | binding |  | competition with immobilised ligand | 10 µM | remaining binding | 90%
COc1ncccc1-c1cnn2ccc(N3CCN(C(=O)OC(C)C)CC3)nc12 | binding |  | competition with immobilised ligand | 1 µM | remaining binding | 85%
